Measurements as given in ChEMBL document CHEMBL4373640, “Synthesis and antitumor activity of aza-brazilan derivatives containing imidazolium salt pharmacophores” (Medchemcomm, 2019).
pIC50: −log10 of the molar value.

What was measured:
[1] = Cytotoxicity against human SMMC-7221 cells assessed as reduction in cell viability after 48 hrs by MTS assay; assay type: functional, cell-based; conditions: SMMC-7221, 48 h
How it was run: (§1)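 Cells (5 × 10^3 per well) were plated 12 h before treatment, then exposed continuously to compound for 48 h. MTS was added, with 1–4 h incubation at 37 °C and OD read at 490 nm. IC50 is the concentration cutting OD by 50% versus untreated cells, taken from dose–response curves. Values are the mean of three independent determinations.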

[2] = system: A549; experiment: Cytotoxicity against human A549 cells assessed as reduction in cell viability after 48 hrs by MTS assay; assay type: functional, cell-based; conditions: A549, 48 h; how it was run: as §1
[3] = system: MCF7; experiment: Cytotoxicity against human MCF7 cells assessed as reduction in cell viability after 48 hrs by MTS assay; assay type: functional, cell-based; conditions: MCF7, 48 h; how it was run: as §1
[4] = system: SW480; experiment: Cytotoxicity against human SW480 cells assessed as reduction in cell viability after 48 hrs by MTS assay; assay type: functional, cell-based; conditions: SW480, 48 h; how it was run: as §1
[5] = system: MCF7; experiment: Potency index, ratio of cisplatin IC50 to compound IC50 for cytotoxicity against human MCF7 cells by MTS assay; assay type: functional

Row | Compound | pIC50 [1] | pIC50 [2] | pIC50 [3] | pIC50 [4] | Ratio IC50 [5]
1 | COc1ccc(C(=O)C[n+]2c(C)n(CCCN3C[C@@H]4Cc5ccccc5[C@@H]4c4cccc(OC)c43)c3ccccc32)cc1 | 5.88 | 5.44 | 6.40 | 5.90 | 
2 | COc1ccc(C(=O)C[n+]2cn(CCCN3C[C@@H]4Cc5ccc(Br)cc5[C@@H]4c4cccc(OC)c43)c3cc(C)c(C)cc32)cc1.[Br-] | 6.05 | 5.82 | 6.46 | 5.85 | 56
3 | COc1ccc(C(=O)C[n+]2c(C)n(CCCN3C[C@@H]4Cc5ccc(Br)cc5[C@@H]4c4cccc(OC)c43)c3ccccc32)cc1 | 6.03 | 5.91 | 6.00 | 5.91 | 
4 | COc1cc2c(cc1OC)[C@@H]1c3cccc(OC)c3N(CCCn3c[n+](Cc4ccc5ccccc5c4)c4cc(C)c(C)cc43)C[C@@H]1C2 | 5.74 | 5.23 | 5.83 | 5.79 | 
5 | COc1cccc2c1N(C(=O)CCn1cnc3cc(C)c(C)cc31)C[C@@H]1Cc3ccccc3[C@H]21 | < 4.70 | < 4.70 | < 4.70 | < 4.70 | 
